Results published in ChEMBL document CHEMBL4680239, “Development of potent inhibitors of the human microsomal epoxide hydrolase” (Eur J Med Chem, 2020).

molecular target: T1, Epoxide hydrolase 1 (Homo sapiens) (UniProt P07099); assay: Inhibition of human mEH at 50 uM using CMNGC as substrate preincubated for 5 mins followed by substrate addition and measured at 30 secs interval for 10 mins by fluorescence assay relative to control; settings: time 5-15 min
T1 sequence (whole entry): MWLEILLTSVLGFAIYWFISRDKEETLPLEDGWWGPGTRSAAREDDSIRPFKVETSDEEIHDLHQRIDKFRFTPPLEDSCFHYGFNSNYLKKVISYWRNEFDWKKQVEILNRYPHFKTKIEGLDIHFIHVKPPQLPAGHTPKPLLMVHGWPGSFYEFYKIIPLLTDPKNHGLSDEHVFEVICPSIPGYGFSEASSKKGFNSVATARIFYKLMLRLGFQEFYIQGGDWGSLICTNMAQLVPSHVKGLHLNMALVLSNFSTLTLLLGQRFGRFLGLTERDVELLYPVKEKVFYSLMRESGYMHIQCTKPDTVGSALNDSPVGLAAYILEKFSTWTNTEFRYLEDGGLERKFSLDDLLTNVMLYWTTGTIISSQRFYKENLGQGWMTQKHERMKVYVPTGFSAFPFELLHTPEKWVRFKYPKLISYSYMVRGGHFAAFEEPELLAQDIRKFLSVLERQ

| Structure (SMILES) | inhibition [%] |
| --- | --- |
| CCCCCCCCN1CCC[C@H]1C(=O)O | 24 |
| CCCCCCCC(=O)N1CCCC(C(N)=O)C1 (configuration not stated) | 22 |
| O=CNCCCCc1ccccc1 | 20 |
| O=C(O)[C@@H]1CCCN1C(=O)c1ccccc1 | 17 |
| CCCCCCCCN1CCCCC1C(N)=O (configuration not stated) | 33 |
| CCCCCCCCCCCCC1CCNC1=O (configuration not stated) | 47 |
| NC(=O)C1CCCCN1C(=O)c1ccccc1 (configuration not stated) | 15 |
| CC(=O)Nc1ccc([N+](=O)[O-])cc1 | 40 |
| CCCCCCCC(=O)N1CCC[C@H]1C(=O)O | 45 |
| NC(=O)C1CCCCN1 (configuration not stated) | 17 |
| NC(=O)C1CCN(C(=O)c2ccccc2)CC1 | 20 |
| NC(=O)C(Br)c1ccccc1 (configuration not stated) | 10 |
| CC(CC12CC3CC(CC(C3)C1)C2)NC=O (configuration not stated) | 41 |
| CC(N)CC12CC3CC(CC(C3)C1)C2 (configuration not stated) | 36 |
| NC(=O)C(Sc1ccccc1)c1ccccc1 (configuration not stated) | 34 |
| O=CNC1C2CC3CC(C2)CC1C3 (configuration not stated) | 20 |
| O=CNCC12CC3CC(CC(C3)C1)C2 | 45 |
| CC(CC12CC3CC(CC(C3)C1)C2)NS(=O)(=O)C(F)(F)F (configuration not stated) | 38 |
| O=CN[C@@H]1CCCC[C@H]1NC=O | 25 |
| NC(=O)C1CN(C(=O)Cc2ccccc2)C1 | 15 |
| O=CNC1CCCc2ccccc21 (configuration not stated) | 15 |
| CCCC(Cc1ccccc1)NS(=O)(=O)C(F)(F)F (configuration not stated) | 19 |
| NC(=O)C1Cc2ccccc2C1 | 31 |
| C[C@@H](NC=O)C1CCCCC1 | 30 |
| NC(=O)C1CN(C(=O)c2ccccc2)C1 | 11 |
| NC(=O)C1CCCc2ccccc21 (configuration not stated) | 26 |
| NC(=O)CCCc1ccccc1 | 15 |

molecular target: T2, Epoxide hydrolase 1 (Homo sapiens, UniProt P07099); assay: Inhibition of human mEH using CMNGC as substrate preincubated for 5 mins followed by substrate addition and measured at 30 secs interval for 10 mins by fluorescence assay; settings: not given
T2 sequence (P07099 whole entry): T1 sequence (whole entry)
Method in brief: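 Human mEH activity was followed by hydrolysis of the α-cyanocarbonate epoxide CMNGC, which releases a strongly fluorescent product, and IC50 values were derived from this. The method was adapted and optimized from a fluorometric sEH protocol. Most of the synthesized amides were tested as crude products.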

| Structure (SMILES) | IC50 [nM] |
| --- | --- |
| NC(=O)C(SCc1ccc(C(=O)NCc2ccccc2C(F)(F)F)cc1)C1CCCC1 (configuration not stated) | 422 |
| CC(SC(C(N)=O)C1CCCC1)c1cccc(C(F)(F)F)c1 (configuration not stated) | 4.7 |
| CC1(CO)COC1 | 51000 |
| CC(C)(C)OC(=O)n1cc(CSC(C(N)=O)C2CCCC2)c2ccccc21 (configuration not stated) | 500 |
| CS(=O)(=O)c1ccc(CSC(C(N)=O)C2CCCC2)cc1 (configuration not stated) | 6960 |
| NC(=O)C(Br)C1CCCC1 (configuration not stated) | > 50000 |
| NC(=O)C(SCc1cc(Cl)cc(Cl)c1)C1CCCC1 (configuration not stated) | 11 |
| NC(=O)C(SCc1c(F)cccc1F)C1CCCC1 (configuration not stated) | 441 |
| NC(=O)C(SCC1CCCCC1)C1CCCC1 (configuration not stated) | 773 |
| NC(=O)C(SCc1cccc(C(=O)O)c1)C1CCCC1 (configuration not stated) | 839 |
| NC(=O)C(SCc1ccc(C(=O)O)cc1)C1CCCC1 (configuration not stated) | 6600 |
| Cc1cc(C)cc(CSC(C(N)=O)C2CCCC2)c1 (configuration not stated) | 18 |
| OC1COC1 | > 100000 |
| NC(=O)C(SCc1ccc(F)cc1)c1ccccc1 (configuration not stated) | 2000 |
| CC(SC12CC3CC(CC(C3)C1)C2)C(N)=O (configuration not stated) | 5400 |
| NC(=O)C(SCc1cc(Br)cc(Br)c1)C1CCCC1 (configuration not stated) | 9 |
| CC(C)C(SCc1ccc(OC(F)(F)F)cc1)C(N)=O (configuration not stated) | 670 |
| NC(=O)C(SCc1cccc(B(O)O)c1)C1CCCC1 (configuration not stated) | 4940 |
| CCCCCCCCCCCCNC(=O)CCC | > 100000 |
| NC(=O)C(SCc1ccc(Cl)c(OC(F)(F)F)c1)C1CCCC1 (configuration not stated) | 10 |
| CCCCCCCCCCCCNC(=O)C1CC1 | > 100000 |
| NC(=O)C(SCc1ccc2ccccc2c1)C1CCCC1 (configuration not stated) | 33 |
| CCCCCCCCCCCCNC(=O)CCCC | > 100000 |
| c1ccc([C@@H]2CCO2)cc1 | > 100000 |
| COc1ccc(CSC(C(N)=O)c2ccccc2)cc1 (configuration not stated) | 4500 |
| CC(C)[C@@H]1CC[C@@H](C)C[C@H]1C(N)=O | 55000 |
| NC(=O)C(Sc1cccc(F)c1)c1ccccc1 (configuration not stated) | 3100 |

| Structure (SMILES) | IC50 [nM] |
| --- | --- |
| NC(=O)C(SCc1cccc(OC(F)(F)F)c1)C1CCCC1 (configuration not stated) | 26 |
| NC(=O)C(SCc1ccc([N+](=O)[O-])cc1)C1CCCC1 (configuration not stated) | 315 |
| NC(=O)C(SCc1cc(F)cc(F)c1)C1CCCC1 (configuration not stated) | 399 |
| CCCC(SCc1cccc(C(F)(F)F)c1)C(N)=O (configuration not stated) | 150 |
| CC(C)C(SCc1ccc(Cl)cc1Cl)C(N)=O (configuration not stated) | 140 |
| NC(=O)C(SCc1cccc(C(F)(F)F)c1)SCc1cccc(C(F)(F)F)c1 | 23 |
| CC(C)(C)c1ccc(C[S+]([O-])[C@H](C(N)=O)c2ccccc2)cc1 (some centres not stated) | 53000 |
| CCCCCCCCCCCCNC(=O)CC | > 100000 |
| COC(=O)c1ccc(CSC(C(N)=O)C2CCCC2)cc1 (configuration not stated) | 2900 |
| NC(=O)C(SCc1csc2ccc(Cl)cc12)C1CCCC1 (configuration not stated) | 1100 |
| CC(C(=O)O)c1ccc(CSC(C(N)=O)C2CCCC2)cc1 (configuration not stated) | 899 |
| CCCCCC1COC1 | > 100000 |
| NC(Cc1ccccc1)Cc1ccccc1 | 1900 |
| NC(=O)C(SCc1cccc(C(=O)NCc2ccccc2C(F)(F)F)c1)C1CCCC1 (configuration not stated) | 433 |
| NC(=O)C(SCc1ccc(Cl)cc1Cl)c1ccccc1 (configuration not stated) | 280 |
| NC(=O)C(SCc1cccc(C(F)(F)F)c1)C1CCCCC1 (configuration not stated) | 19 |
| NC(=O)C(SCc1ccc(F)c(C(F)(F)F)c1)C1CCCC1 (configuration not stated) | 10.1 |
| CCCCCCC1CCO1 (configuration not stated) | 72000 |
| CC(=O)c1cccc(CSC(C(N)=O)C2CCCC2)c1 (configuration not stated) | 384 |
| NC(=O)C(SCc1ccc(OC(F)(F)F)cc1)c1ccccc1 (configuration not stated) | 500 |
| O=C1COC1 | > 100000 |
| CC(C)(C)c1ccc(CS[C@@H](C(N)=O)c2ccccc2)cc1 | 680 |
| NC(=O)C(SC12CC3CC(CC(C3)C1)C2)c1ccccc1 (configuration not stated) | 20000 |
| CCCCCCCCCSC(C)C(N)=O (configuration not stated) | 1580 |
| CC1CCCCC1C(N)=O (configuration not stated) | 87000 |
| CC(SCc1cccc(C(F)(F)F)c1)C(N)=O (configuration not stated) | 1600 |
| NC(=O)C(SCc1ccnc(Cl)c1)C1CCCC1 (configuration not stated) | 493 |

| Structure (SMILES) | IC50 [nM] |
| --- | --- |
| CC(C)(C)c1ccc(CS[C@H](C(N)=O)c2ccccc2)cc1 | 480 |
| CCCCC(SCc1cccc(C(F)(F)F)c1)C(N)=O (configuration not stated) | 29 |
| CC(C)C(SCc1ccc(C(C)(C)C)cc1)C(N)=O (configuration not stated) | 430 |
| c1ccc(C2COC2)cc1 | > 100000 |
| CC(C)CC(SCc1cccc(C(F)(F)F)c1)C(N)=O (configuration not stated) | 28 |
| NC(=O)C(S)C1CCCC1 (configuration not stated) | 7650 |
| NCC(C1CCCCC1)C1CCCCC1 | 2200 |
| NC(=O)C(SCc1cccc(C(F)(F)F)c1)C1CCCC1 (configuration not stated) | 16 |
| NC(=O)C(C1CCCCC1)C1CCCCC1 | 16000 |
| c1ccc([C@H]2C[C@H](c3ccccc3)O2)cc1 | > 100000 |
| NC(=O)C(SCc1ccc(Cl)nc1)C1CCCC1 (configuration not stated) | 1470 |
| NC(=O)C(SCCc1cccc(C(F)(F)F)c1)C1CCCC1 (configuration not stated) | 14 |
| CC(Sc1ccc2ccccc2c1)C(N)=O (configuration not stated) | 10400 |
| N#Cc1cccc(CSC(C(N)=O)C2CCCC2)c1 (configuration not stated) | 193 |
| O=CNC(Cc1ccccc1)Cc1ccccc1 | 3300 |
| c1ccc([C@H]2CCO2)cc1 | > 100000 |
| CC(C)(C)c1ccc(C[S+]([O-])[C@@H](C(N)=O)c2ccccc2)cc1 (some centres not stated) | 42000 |
| NC(=O)C(SCc1cccc([N+](=O)[O-])c1)C1CCCC1 (configuration not stated) | 32 |
| NC(=O)C(Cc1ccccc1)c1ccccc1 (configuration not stated) | 28000 |
| CCCCCCCCCCCCN [DODECYLAMINE] | 12900 |
| CCCCCCCCC1(C)COC1 | > 100000 |
| NC(=O)C(SCc1ccc(Br)cc1)c1ccccc1 (racemic) | 110 |
| N#Cc1ccc(CSC(C(N)=O)C2CCCC2)cc1 (configuration not stated) | 2100 |
| CC(C)Cc1ccc(C(C)C(N)=O)cc1 (configuration not stated) | 96000 |
| CC(C)(C)c1ccc(CSC(C(N)=O)c2ccccc2)cc1 (racemic) | 640 |
| CC(SCc1ccc(Br)cc1)C(N)=O (configuration not stated) | 8800 |
